Assay results: ChEMBL document CHEMBL4400576, “Identification of Pyrazolo[1,5-a]pyridine-3-carboxamide Diaryl Derivatives as Drug Resistant Antituberculosis Agents” (ACS Med Chem Lett, 2019)
In brackets after ≈: the same amount, converted by molar mass.

Legend:
[1] = test system: Mycobacterium tuberculosis; assay: Antibacterial activity against Mycobacterium tuberculosis H37Rv harboring LuxAB incubated for 10 days under anaerobic conditions followed by incubation under aerobic conditions for 28 hrs by LORA method; type: functional
In short: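 MIC against H37Rv by low oxygen recovery assay (LORA). Test concentrations 0.02 to 5 μg/mL.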

[2] = test system: Mycobacterium tuberculosis; assay: Antitubercular activity against Mycobacterium tuberculosis H37Ra harboring pTYOK infected in Balb/c mouse assessed as reduction in spleen bacterial burden at 10 mg/kg, po administered once daily via gavage for 5 days measured post last dose by luminometric method; type: functional
In short: (§1)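 Mice infected i.v. with log-phase selectable marker-free autoluminescent Mtb H37Ra, 2 ×10^6 CFU per mouse. Dosed once daily by oral gavage for 5 consecutive days at 10 or 50 mg/kg/day. Untreated group received CMC-Na. Bacterial burden read daily as bioluminescence (RLU) in the same live mice.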

[3] = test system: Mycobacterium tuberculosis; assay: Antitubercular activity against Mycobacterium tuberculosis H37Ra harboring pTYOK infected in Balb/c mouse assessed as reduction in lung bacterial burden at 10 mg/kg, po administered once daily via gavage for 5 days measured post last dose by luminometric method; type: functional; in short: as §1
[4] = test system: Mycobacterium tuberculosis; assay: Antibacterial activity against RMP-resistant Mycobacterium tuberculosis after 7 days by microplate alamar blue assay; type: functional; conditions: 168 h
In short: (§2)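 MABA MIC against rINH and rRMP Mtb strains. Test concentrations 0.002 to 0.5 μg/mL.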

[5] = test system: Mycobacterium tuberculosis; assay: Antibacterial activity against INH-resistant Mycobacterium tuberculosis after 7 days by microplate alamar blue assay; type: functional; conditions: 168 h; in short: as §2
[6] = test system: Mycobacterium tuberculosis; assay: Antitubercular activity against Mycobacterium tuberculosis H37Ra harboring pTYOK infected in Balb/c mouse assessed as reduction in spleen bacterial burden at 50 mg/kg, po administered once daily via gavage for 5 days measured post last dose by luminometric method; type: functional; in short: as §1
[7] = test system: Mycobacterium tuberculosis; assay: Antitubercular activity against Mycobacterium tuberculosis H37Ra harboring pTYOK infected in Balb/c mouse assessed as reduction in lung bacterial burden at 50 mg/kg, po administered once daily via gavage for 5 days measured post last dose by luminometric method; type: functional; in short: as §1
[8] = test system: Mycobacterium tuberculosis; assay: Antitubercular activity against Mycobacterium tuberculosis H37Ra harboring pTYOK infected in Balb/c mouse assessed as reduction in bacterial burden administered once daily via oral gavage for 5 days measured post last dose by luminometric method; type: functional, organism-based; in short: as §1

SMILES	MIC90 [1] [µg/mL]	MIC90 [4] [µg/mL]	MIC90 [5] [µg/mL]	also measured
COc1ccn2nc(C)c(C(=O)NCc3cn(-c4ccc(OC(F)(F)F)cc4)nn3)c2c1	> 5	–	–	–
CO[C@H]1/C=C/O[C@@]2(C)Oc3c(C)c(O)c4c(O)c(c(/C=N/N5CCN(C)CC5)c(O)c4c3C2=O)NC(=O)/C(C)=C\C=C\[C@H](C)[C@H](O)[C@@H](C)[C@@H](O)[C@@H](C)[C@H](OC(C)=O)[C@@H]1C [RIFAMPIN]	2.95 (≈ 3.58 µM)	> 2	< 0.008	fold change (FC) [2]: 1.34 log10RLU; fold change (FC) [3]: 1.42 log10RLU
CC(=O)NC[C@H]1CN(c2ccc(N3CCOCC3)c(F)c2)C(=O)O1 [LINEZOLID]	5.98 (≈ 17.7 µM)	1.87 (≈ 5.54 µM)	0.953 (≈ 2.82 µM)	–
COc1ccn2nc(C)c(C(=O)NCc3ccc(-c4ccc(OC(F)(F)F)cc4)c(C)c3)c2c1	2.28 (≈ 4.86 µM)	< 0.002	< 0.002	–
COc1ccn2nc(C)c(C(=O)NCc3ccc(-c4ccc(OC(F)(F)F)cc4)s3)c2c1	> 5	0.465 (≈ 1.01 µM)	0.002 (≈ 0.00433 µM)	–
COc1ccn2nc(C)c(C(=O)NCc3nnc(-c4ccc(OC(F)(F)F)cc4)o3)c2c1	> 5	–	–	–
COc1ccn2nc(C)c(C(=O)NCc3ccc(-c4ccc(OC(F)(F)F)cc4)c(F)c3)c2c1	> 5	< 0.002	0.004 (≈ 0.00845 µM)	–
NNC(=O)c1ccncc1 [ISONIAZID]	> 128	0.438 (≈ 3.19 µM)	> 8	–
COc1ccn2nc(C)c(C(=O)NCc3ccc(-c4ccc(OC(F)(F)F)cc4)cc3F)c2c1	> 5	< 0.002	0.004 (≈ 0.00845 µM)	–
COc1ccn2nc(C)c(C(=O)NCc3ccc(-c4ccc(OC(F)(F)F)cc4)cc3C)c2c1	> 5	–	–	–
COc1ccn2nc(C)c(C(=O)NCc3ccc(-c4ccc(OC(F)(F)F)cc4)cc3OC)c2c1	2.25 (≈ 4.63 µM)	–	–	–
COc1ccn2nc(C)c(C(=O)NCc3ncc(-c4ccc(OC(F)(F)F)cc4)o3)c2c1	2.84 (≈ 6.36 µM)	–	–	–
COc1ccn2nc(C)c(C(=O)NCc3ccc(-c4ccc(OC(F)(F)F)cc4)c(C(F)(F)F)c3)c2c1	> 5	< 0.002	0.003 (≈ 0.00573 µM)	–
COc1nc2ccc(Br)cc2cc1[C@@H](c1ccccc1)[C@@](O)(CCN(C)C)c1cccc2ccccc12 [BEDAQUILINE]	–	< 0.016	< 0.016	–
COc1ccn2nc(C)c(C(=O)NCc3cnc(-c4ccc(OC(F)(F)F)cc4)s3)c2c1	> 5	–	–	–
COc1ccn2nc(C)c(C(=O)NCc3ccc(-c4ccc(OC(F)(F)F)cc4)nc3)c2c1	4.36 (≈ 9.55 µM)	0.458 (≈ 1 µM)	0.004 (≈ 0.00876 µM)	–
COc1ccn2nc(C)c(C(=O)NCc3ccc(-c4ccc(OC(F)(F)F)cc4)cc3C(F)(F)F)c2c1	> 5	–	–	–
COc1ccn2nc(C)c(C(=O)NCc3ccc(-c4ccc(OC(F)(F)F)cc4)c(OC)c3)c2c1	> 5	< 0.002	0.003 (≈ 0.00618 µM)	–
COc1ccn2nc(C)c(C(=O)NCc3ccc(-c4ccc(OC(F)(F)F)cc4)cn3)c2c1	> 5	< 0.002	0.002 (≈ 0.00438 µM)	fold change (FC) [6]: 0.61 log10RLU; fold change (FC) [7]: 1 log10RLU; Activity [8]: Dose-dependent effect
COc1ccn2nc(C)c(C(=O)NCc3ncc(-c4ccc(OC(F)(F)F)cc4)[nH]3)c2c1	> 5	–	–	–
